Reference: ChEMBL document CHEMBL1146686, “Phenolic thiazoles as novel orally-active neuroprotective agents” (Bioorg Med Chem Lett, 2004)

Species on record: Rattus norvegicus
Assay: Compound tested to inhibit (LPO) lipid peroxidation was determined in rat brain microsomes
Format: functional
Procedure, shortened: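 Rat brain microsomes; lipid peroxidation induced by Fe2+. Antioxidant activity read as reduction of malondialdehyde formed from unsaturated fatty acid peroxidation.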

Structure (SMILES) | IC50 [µM]
Cc1cc(C(C)(C)C)c(O)c(C(C)(C)C)c1 [BUTYLATED HYDROXYTOLUENE] | 30
CC1=NN(c2ccccc2)C(=O)C1 [EDARAVONE] | 32
